Test results reported in ChEMBL document CHEMBL2010673, “Structure-activity relationship of pyrrole based S-nitrosoglutathione reductase inhibitors: carboxamide modification” (Bioorg Med Chem Lett, 2012).
The source made the active and inactive calls. The calls are words filed in the database; no cut-off is given here.

Legend:
[1] = molecular target: D(1A) dopamine receptor (Homo sapiens) (UniProt P21728); assay: Inhibition of dopamine D1 receptor at 10 uM by radioligand displacement assay
Summary of the method: (§1)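 Off-target panel: radioligand binding to each receptor, channel or transporter with test compound at 10 µM; activity reported as percent inhibition of specific binding. At least 6 control wells with or without vehicle per assay. Inhibition of 50% or greater counted as a positive response.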

[2] = molecular target: 5-hydroxytryptamine receptor 1A (Homo sapiens) (UniProt P08908); assay: Inhibition of 5HT1A receptor at 10 uM by radioligand displacement assay
Chain of 5-hydroxytryptamine receptor 1A (Homo sapiens) (P08908 whole entry): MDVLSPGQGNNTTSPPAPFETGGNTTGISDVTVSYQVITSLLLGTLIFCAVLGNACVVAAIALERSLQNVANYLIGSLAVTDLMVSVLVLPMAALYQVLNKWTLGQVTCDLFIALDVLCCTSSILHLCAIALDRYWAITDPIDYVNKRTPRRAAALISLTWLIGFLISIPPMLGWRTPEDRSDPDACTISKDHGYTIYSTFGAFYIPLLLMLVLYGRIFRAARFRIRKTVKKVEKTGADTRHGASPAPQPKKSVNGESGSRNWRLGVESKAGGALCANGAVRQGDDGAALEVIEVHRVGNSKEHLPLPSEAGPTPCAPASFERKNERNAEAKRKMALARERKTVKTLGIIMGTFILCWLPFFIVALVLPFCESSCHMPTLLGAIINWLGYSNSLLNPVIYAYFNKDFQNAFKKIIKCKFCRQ
Summary of the method: (§2)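 Off-target radioligand binding panel. Test compound at 10 µM. Each assay had at least 6 control wells, with or without vehicle, for soluble compounds. Values are percent inhibition of radioligand binding. ≥50% inhibition was scored as a positive response.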

[3] = molecular target: Vasoactive intestinal polypeptide receptor 1 (Homo sapiens) (UniProt P32241); assay: Inhibition of VPAC1 receptor at 10 uM by radioligand displacement assay; summary of the method: as §2
Chain of Vasoactive intestinal polypeptide receptor 1 (Homo sapiens) (P32241 whole entry): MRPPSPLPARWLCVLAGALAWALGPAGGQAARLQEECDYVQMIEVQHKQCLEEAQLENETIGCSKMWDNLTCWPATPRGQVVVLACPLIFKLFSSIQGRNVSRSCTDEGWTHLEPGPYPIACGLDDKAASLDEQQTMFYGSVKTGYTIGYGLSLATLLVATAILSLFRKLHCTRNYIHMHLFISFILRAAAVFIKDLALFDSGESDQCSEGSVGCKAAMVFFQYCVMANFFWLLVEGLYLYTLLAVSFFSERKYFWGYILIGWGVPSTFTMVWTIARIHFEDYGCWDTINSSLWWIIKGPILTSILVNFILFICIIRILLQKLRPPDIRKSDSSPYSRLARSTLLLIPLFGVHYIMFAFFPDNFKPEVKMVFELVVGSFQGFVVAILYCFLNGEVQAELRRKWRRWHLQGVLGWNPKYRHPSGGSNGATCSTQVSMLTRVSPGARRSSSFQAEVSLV

[4] = molecular target: 5-hydroxytryptamine receptor 1B (Homo sapiens) (UniProt P28222); assay: Inhibition of 5HT1b receptor at 10 uM by radioligand displacement assay; summary of the method: as §2
Chain of 5-hydroxytryptamine receptor 1B (Homo sapiens) (P28222 whole entry): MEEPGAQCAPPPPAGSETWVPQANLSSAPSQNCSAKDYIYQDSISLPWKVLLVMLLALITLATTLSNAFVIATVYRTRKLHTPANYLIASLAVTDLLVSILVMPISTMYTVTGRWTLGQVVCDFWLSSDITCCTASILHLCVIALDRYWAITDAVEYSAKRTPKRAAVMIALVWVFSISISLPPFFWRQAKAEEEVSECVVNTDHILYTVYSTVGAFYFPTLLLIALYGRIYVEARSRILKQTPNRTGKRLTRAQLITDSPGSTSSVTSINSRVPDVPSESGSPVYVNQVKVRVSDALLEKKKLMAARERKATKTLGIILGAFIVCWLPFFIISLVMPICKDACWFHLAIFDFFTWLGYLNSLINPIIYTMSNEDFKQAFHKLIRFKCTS

[5] = molecular target: Thromboxane A2 receptor (Homo sapiens) (UniProt P21731); assay: Inhibition of TP receptor at 10 uM by radioligand displacement assay; summary of the method: as §2
Chain of Thromboxane A2 receptor (Homo sapiens) (P21731 whole entry): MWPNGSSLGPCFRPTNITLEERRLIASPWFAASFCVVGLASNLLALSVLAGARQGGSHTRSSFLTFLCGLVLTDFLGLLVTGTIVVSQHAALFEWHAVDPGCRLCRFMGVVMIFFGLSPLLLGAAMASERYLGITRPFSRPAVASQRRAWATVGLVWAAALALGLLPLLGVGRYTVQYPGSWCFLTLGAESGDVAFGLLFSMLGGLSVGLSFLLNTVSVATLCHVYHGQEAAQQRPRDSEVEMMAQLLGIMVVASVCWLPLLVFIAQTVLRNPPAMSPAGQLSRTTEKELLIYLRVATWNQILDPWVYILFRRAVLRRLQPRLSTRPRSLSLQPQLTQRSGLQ

[6] = molecular target: C-X-C chemokine receptor type 2 (Homo sapiens) (UniProt P25025); assay: Inhibition of CXCR2 receptor at 10 uM by radioligand displacement assay; summary of the method: as §2
Chain of C-X-C chemokine receptor type 2 (Homo sapiens) (P25025 whole entry): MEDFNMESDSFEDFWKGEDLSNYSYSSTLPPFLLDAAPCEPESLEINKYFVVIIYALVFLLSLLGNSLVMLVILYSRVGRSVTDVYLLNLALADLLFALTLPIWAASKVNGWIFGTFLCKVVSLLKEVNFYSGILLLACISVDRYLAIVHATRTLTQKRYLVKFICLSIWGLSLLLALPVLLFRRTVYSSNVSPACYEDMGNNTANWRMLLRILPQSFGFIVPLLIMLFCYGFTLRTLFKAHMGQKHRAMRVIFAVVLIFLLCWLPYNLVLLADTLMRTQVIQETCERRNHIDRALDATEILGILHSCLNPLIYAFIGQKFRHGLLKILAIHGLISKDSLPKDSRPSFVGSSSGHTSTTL

[7] = molecular target: Muscarinic acetylcholine receptor M2 (Homo sapiens) (UniProt P08172); assay: Inhibition of M2 receptor at 10 uM by radioligand displacement assay; summary of the method: as §2
Chain of Muscarinic acetylcholine receptor M2 (Homo sapiens) (P08172 whole entry): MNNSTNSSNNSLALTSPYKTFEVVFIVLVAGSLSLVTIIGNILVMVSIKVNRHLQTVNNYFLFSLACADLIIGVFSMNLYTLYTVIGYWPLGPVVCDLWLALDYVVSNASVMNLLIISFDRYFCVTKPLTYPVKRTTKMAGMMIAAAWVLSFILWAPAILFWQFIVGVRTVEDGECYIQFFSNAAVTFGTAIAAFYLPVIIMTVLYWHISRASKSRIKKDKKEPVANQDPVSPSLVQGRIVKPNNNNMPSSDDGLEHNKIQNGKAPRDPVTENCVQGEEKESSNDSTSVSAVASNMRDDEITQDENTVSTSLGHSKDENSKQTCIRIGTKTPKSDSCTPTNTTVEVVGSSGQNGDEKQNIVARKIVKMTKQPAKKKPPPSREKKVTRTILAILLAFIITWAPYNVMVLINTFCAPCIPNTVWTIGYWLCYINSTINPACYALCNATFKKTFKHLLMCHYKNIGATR

[8] = molecular target: Beta-1 adrenergic receptor (Homo sapiens) (UniProt P08588); assay: Inhibition of Beta1 adrenergic receptor at 10 uM by radioligand displacement assay; summary of the method: as §2
Chain of Beta-1 adrenergic receptor (Homo sapiens) (P08588 whole entry, looked up): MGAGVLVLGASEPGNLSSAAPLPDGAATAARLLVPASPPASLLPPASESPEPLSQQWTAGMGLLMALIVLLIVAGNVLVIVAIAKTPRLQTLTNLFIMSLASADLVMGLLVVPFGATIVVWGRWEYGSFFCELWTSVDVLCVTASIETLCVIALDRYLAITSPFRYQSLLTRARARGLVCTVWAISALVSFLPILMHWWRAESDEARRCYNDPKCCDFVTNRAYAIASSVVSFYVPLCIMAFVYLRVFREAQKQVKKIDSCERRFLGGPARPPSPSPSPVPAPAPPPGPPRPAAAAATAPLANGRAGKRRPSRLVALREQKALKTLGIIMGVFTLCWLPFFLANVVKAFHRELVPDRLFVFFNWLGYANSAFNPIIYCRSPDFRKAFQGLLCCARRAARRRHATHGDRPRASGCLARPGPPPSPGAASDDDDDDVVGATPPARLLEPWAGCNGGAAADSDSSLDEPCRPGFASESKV

[9] = Inhibition of alpha1 adrenergic receptor at 10 uM by radioligand displacement assay; summary of the method: as §1
[10] = Inhibition of Smt-tagged S-nitrosoglutathione reductase expressed in Escherichia coli using […] as substrate for 3 mins by spectrophotometric analysis; details: read-out: IC50
[11] = Inhibition of chloride channel at 10 uM by radioligand displacement assay; summary of the method: as §1
[12] = molecular target: Cannabinoid receptor 1 (Homo sapiens) (UniProt P21554); assay: Inhibition of CB1 receptor at 10 uM by radioligand displacement assay; summary of the method: as §2
Chain of Cannabinoid receptor 1 (Homo sapiens) (P21554 whole entry): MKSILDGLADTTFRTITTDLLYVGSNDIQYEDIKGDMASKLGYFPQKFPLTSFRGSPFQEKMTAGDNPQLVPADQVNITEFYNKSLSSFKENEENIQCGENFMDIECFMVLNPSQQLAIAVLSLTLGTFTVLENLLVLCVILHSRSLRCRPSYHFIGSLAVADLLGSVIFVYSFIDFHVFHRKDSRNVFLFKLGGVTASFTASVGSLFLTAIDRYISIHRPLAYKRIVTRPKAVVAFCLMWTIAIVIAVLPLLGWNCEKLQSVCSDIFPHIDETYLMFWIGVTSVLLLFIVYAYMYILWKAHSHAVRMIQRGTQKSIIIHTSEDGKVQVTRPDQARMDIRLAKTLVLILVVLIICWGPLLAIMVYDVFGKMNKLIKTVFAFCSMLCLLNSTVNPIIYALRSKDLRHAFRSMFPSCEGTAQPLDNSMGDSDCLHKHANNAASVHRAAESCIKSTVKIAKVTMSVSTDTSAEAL

[13] = molecular target: Histamine H2 receptor (Homo sapiens) (UniProt P25021); assay: Inhibition of H2 receptor at 10 uM by radioligand displacement assay; summary of the method: as §2
Chain of Histamine H2 receptor (Homo sapiens) (P25021 whole entry): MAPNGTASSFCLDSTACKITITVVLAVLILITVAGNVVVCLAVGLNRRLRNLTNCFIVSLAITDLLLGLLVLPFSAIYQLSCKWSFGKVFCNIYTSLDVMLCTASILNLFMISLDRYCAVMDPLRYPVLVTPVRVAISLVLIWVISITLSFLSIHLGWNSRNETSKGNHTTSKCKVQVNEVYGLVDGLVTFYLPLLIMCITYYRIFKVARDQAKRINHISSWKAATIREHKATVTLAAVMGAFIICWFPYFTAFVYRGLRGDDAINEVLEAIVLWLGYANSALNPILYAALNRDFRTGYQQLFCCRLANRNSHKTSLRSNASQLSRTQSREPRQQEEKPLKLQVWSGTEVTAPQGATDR

[14] = Inhibition of Small conductance calcium-activated potassium channel at 10 uM by radioligand displacement assay; summary of the method: as §2
Mus musculus [15] = assay: Antiasthamatic activity against ovalbumin-induced asthma in ovalbumin-sensitized BALB/c mouse assessed as inhibition of methacholine-induced eosinophil infiltration in bronchoalveolar lavage fluid at 1 mg/kg, iv administered 24 hrs prior to methacholine-challenge by light microscopy; type: functional, organism-based; set-up: dose 1 mg/kg; details: Lung
Summary of the method: (§3)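 Mice made asthmatic by ovalbumin exposure. A single 1 mg/kg IV dose was given 24 h before aerosolized methacholine challenge. Controls received IV PBS vehicle or three inhaled doses of Combivent (5.2 mg/kg albuterol + 0.9 mg/kg ipratropium) at 48, 24 and 1 h before challenge. Bronchoconstriction was read by whole-body plethysmography, and eosinophils were counted in BALF. Data are mean ± SEM, 10 mice per group.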

Mus musculus [16] = assay: Toxicity in CD1 mouse assessed as adverse effect in spleen at 10 mg/kg, iv qd administered for 5 days; type: organism-based; set-up: dose 10 mg/kg, route intravenous; details: in vivo, 120 h
Summary of the method: (§4)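 Male CD-1 mice dosed IV once daily for 5 days at 1, 10 or 50 mg/kg. Toxicity judged by histology of liver, spleen and thymus, and a no-observed-adverse-effect level (NOAEL) derived from the study.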

Mus musculus [17] = assay: Toxicity in CD1 mouse assessed as adverse effect in thymus iv qd administered for 5 days; details: in vivo, 120 h
Mus musculus [18] = assay: Toxicity in CD1 mouse assessed as adverse effect in liver at 10 mg/kg, iv qd administered for 5 days; type: organism-based; set-up: dose 10 mg/kg, route intravenous; details: in vivo, 120 h; summary of the method: as §4
Mus musculus [19] = assay: Toxicity in CD1 mouse assessed as adverse effect in thymus at 10 mg/kg, iv qd administered for 5 days; type: organism-based; set-up: dose 10 mg/kg, route intravenous; details: in vivo, 120 h; summary of the method: as §4
Mus musculus [20] = assay: Toxicity in CD1 mouse assessed as adverse effect in liver at 50 mg/kg, iv qd administered for 5 days; type: organism-based; set-up: dose 50 mg/kg, route intravenous; details: in vivo, 120 h; summary of the method: as §4
Mus musculus [21] = assay: Toxicity in CD1 mouse assessed as adverse effect in spleen at 50 mg/kg, iv qd administered for 5 days; type: organism-based; set-up: dose 50 mg/kg, route intravenous; details: in vivo, 120 h; summary of the method: as §4
Mus musculus [22] = assay: Toxicity in CD1 mouse assessed as adverse effect in thymus at 50 mg/kg, iv qd administered for 5 days; type: organism-based; set-up: dose 50 mg/kg, route intravenous; details: in vivo, 120 h; summary of the method: as §4
[23] = Toxicity in iv dosed CD1 mouse administered qd for 5 days; type: organism-based; details: in vivo; summary of the method: as §4
Mus musculus [24] = assay: Antiasthamatic activity against ovalbumin-induced asthma in ovalbumin-sensitized BALB/c mouse assessed as inhibition of methacholine-induced bronchoconstriction at 1 mg/kg, iv administered 24 hrs prior to methacholine-challenge by plethysmography; type: functional, organism-based; set-up: dose 1 mg/kg; summary of the method: as §3

Chain of D(1A) dopamine receptor (Homo sapiens) (P21728 whole entry): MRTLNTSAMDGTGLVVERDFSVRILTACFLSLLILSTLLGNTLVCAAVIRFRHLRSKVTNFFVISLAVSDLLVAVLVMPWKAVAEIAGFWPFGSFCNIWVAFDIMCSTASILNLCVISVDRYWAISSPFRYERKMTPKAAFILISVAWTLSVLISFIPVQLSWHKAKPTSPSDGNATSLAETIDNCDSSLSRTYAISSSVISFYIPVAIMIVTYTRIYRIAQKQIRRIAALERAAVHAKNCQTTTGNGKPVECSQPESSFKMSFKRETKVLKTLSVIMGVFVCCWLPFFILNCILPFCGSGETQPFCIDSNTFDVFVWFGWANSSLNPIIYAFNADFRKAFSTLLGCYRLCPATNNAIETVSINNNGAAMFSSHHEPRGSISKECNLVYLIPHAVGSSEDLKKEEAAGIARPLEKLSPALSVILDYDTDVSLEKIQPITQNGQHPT

Row | inhibition [1] | inhibition [2] | inhibition [3] | inhibition [4] | inhibition [5] | inhibition [6] | inhibition [7] | inhibition [8] | inhibition [9] | IC50 [10] [nM] | inhibition [11] | inhibition [12] | inhibition [13] | inhibition [14] | SMILES | further results
1 | inactive | inactive | inactive | inactive | inactive | inactive | inactive | inactive | inactive | 29 | inactive | inactive | inactive | inactive | Cc1cc(NS(C)(=O)=O)ccc1-n1c(CCC(=O)O)ccc1-c1ccc(-n2ccnc2)cc1 | –
2 | inactive | inactive | inactive | inactive | inactive | inactive | inactive | inactive | inactive | 43 | inactive | inactive | inactive | inactive | Cc1cc(NS(C)(=O)=O)ccc1-n1c(CCC(=O)O)ccc1-c1ccc(-n2ccnc2C)s1 | Activity (Mus musculus [15]): Active; Activity (Mus musculus [16]): Toxic; Activity (Mus musculus [17]): Toxic; Activity (Mus musculus [18]): Toxic; Activity (Mus musculus [19]): Toxic; Activity (Mus musculus [20]): Toxic; Activity (Mus musculus [21]): Toxic; Activity (Mus musculus [22]): Toxic; NOAEL at 120 h [23]: 1 mg/kg/day; Activity (Mus musculus [24]): Active
